Experiments:
Canis familiaris [1] = organism: Canis familiaris; test: Positive inotropic in the isolated papillary muscle of the dog.; type: functional, Canis lupus familiaris
How it was run: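 Right ventricular anterior papillary muscle with septum, from mongrel dogs (7–12 kg, pentobarbital 30 mg/kg iv). It was perfused at about 100 mmHg via the septal artery with blood from a heparinized donor dog and paced at 120/min (1 ms pulses, about 1.5× threshold). Isometric tension was recorded. Saline solutions were injected intra-arterially, with amrinone as reference. ED15 (15% rise in developed tension) was taken from log dose-response curves. Results are mean ± SEM (n = 7) or mean ± range (n = 2).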

Canis familiaris [2] = test: Inotropic activity determined by evaluating the % change in Cardiac out put (CO)at a dose of 100 ug/kg administered intravenously […]; type: functional, Canis lupus familiaris
How it was run: (§1)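 Mongrel dogs of either sex, 7–15 kg, anesthetized with sodium pentobarbital (30 mg/kg iv), open-chest, intubated and ventilated on room air. Compounds given intravenously. A femoral artery catheter with pressure transducer recorded SBP and DBP. dP/dtmax, right ventricular contractile force, cardiac output and heart rate were also recorded, as % change at each iv dose.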

Canis familiaris [3] = test: Inotropic activity determined by evaluating the % change in Cardiac out put (CO)at a dose of 30 ug/kg administered intravenously […]; type: functional, Canis lupus familiaris; how it was run: as §1
Canis familiaris [4] = test: Inotropic activity determined by evaluating the maximum rate of rise in left ventricular pressure at a dose of 100 ug/kg administered intravenously […]; type: functional, Canis lupus familiaris, Muscle tissue; how it was run: as §1
Canis familiaris [5] = test: Inotropic activity determined by evaluating the % change in Systolic Blood Pressure (SBP) at a dose of 100 ug/kg administered intravenously […]; type: functional, Canis lupus familiaris, Muscle tissue; how it was run: as §1
Canis familiaris [6] = test: Inotropic activity determined by evaluating the % change in Systolic Blood Pressure (SBP) at a dose of 30 ug/kg administered intravenously […]; type: functional, Canis lupus familiaris, Muscle tissue; how it was run: as §1
Canis familiaris [7] = test: Inotropic activity determined by evaluating the % change in Diastolic Blood Pressure (DBP) at a dose of 30 ug/kg administered intravenously […]; type: functional, Canis lupus familiaris; how it was run: as §1
Canis familiaris [8] = test: Inotropic activity determined by evaluating the maximum rate of rise in left ventricular pressure at a dose of 30 ug/kg administered intravenously […]; type: functional, Canis lupus familiaris, Muscle tissue; how it was run: as §1
Canis familiaris [9] = test: Inotropic activity determined by evaluating the % change in Heart Rate (HR) at a dose of 30 ug/kg administered intravenously […]; type: functional, Canis lupus familiaris; how it was run: as §1
Canis familiaris [10] = test: Inotropic activity determined by evaluating the % change in contractile force (CF) of right ventricle at a dose of 30 ug/kg administered intravenously […]; type: functional, Canis lupus familiaris, Heart right ventricle; how it was run: as §1
Canis familiaris [11] = test: Inotropic activity determined by evaluating the % change in Diastolic Blood Pressure (DBP) at a dose of 100 ug/kg administered intravenously […]; type: functional, Canis lupus familiaris; how it was run: as §1
Canis familiaris [12] = organism: Canis familiaris; test: Positive inotropic activity determined in the […](that produced 30% increase in dose- response curves [dP/dt(max)]); type: functional; conditions: Canis lupus familiaris
How it was run: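 In the anesthetized open-chest dog (mongrel, 7–15 kg, pentobarbital 30 mg/kg iv, ventilated on room air), compounds were given intravenously and LV dP/dtmax was recorded. The dose giving a 30% rise in dP/dtmax was read from the dose-response curves. Results are mean ± SEM (n = 3) or mean ± range (n = 2).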

Canis familiaris [13] = test: Inotropic activity determined by evaluating the % change in Heart Rate (HR) at a dose of 100 ug/kg administered intravenously […]; type: functional, Canis lupus familiaris; how it was run: as §1
Canis familiaris [14] = test: Inotropic activity determined by evaluating the % change in contractile force (CF) of right ventricle at a dose of 100 ug/kg administered intravenously […]; type: functional, Canis lupus familiaris, Heart right ventricle; how it was run: as §1
Canis familiaris [15] = test: Inotropic activity determined by evaluating the % change in Systolic Blood Pressure (SBP) at a dose of 300 ug/kg administered intravenously […]; type: functional, Canis lupus familiaris, Muscle tissue; how it was run: as §1
Canis familiaris [16] = test: Inotropic activity determined by evaluating the % change in Diastolic Blood Pressure (DBP) at a dose of 1000 ug/kg administered intravenously […]; type: functional, Canis lupus familiaris; how it was run: as §1
Canis familiaris [17] = test: Inotropic activity determined by evaluating the maximum rate of rise in left ventricular pressure at a dose of 300 ug/kg administered intravenously […]; type: functional, Canis lupus familiaris, Muscle tissue; how it was run: as §1
Canis familiaris [18] = test: Inotropic activity determined by evaluating the % change in contractile force (CF) of right ventricle at a dose of 1000 ug/kg administered intravenously […]; type: functional, Canis lupus familiaris, Heart right ventricle; how it was run: as §1
Canis familiaris [19] = test: Inotropic activity determined by evaluating the % change in Heart Rate (HR) at a dose of 300 ug/kg administered intravenously […]; type: functional, Canis lupus familiaris, Muscle tissue; how it was run: as §1
Canis familiaris [20] = test: Inotropic activity determined by evaluating the % change in Diastolic Blood Pressure (DBP) at a dose of 300 ug/kg administered intravenously […]; type: functional, Canis lupus familiaris; how it was run: as §1
Canis familiaris [21] = test: Inotropic activity determined by evaluating the % change in contractile force (CF) of right ventricle at a dose of 300 ug/kg administered intravenously […]; type: functional, Canis lupus familiaris, Heart right ventricle; how it was run: as §1
Canis familiaris [22] = test: Inotropic activity determined by evaluating the % change in Systolic Blood Pressure (SBP) at a dose of 1000 ug/kg administered intravenously […]; type: functional, Canis lupus familiaris, Muscle tissue; how it was run: as §1
Canis familiaris [23] = test: Inotropic activity determined by evaluating the % change in Cardiac out put (CO)at a dose of 300 ug/kg administered intravenously […]; type: functional, Canis lupus familiaris; how it was run: as §1
Canis familiaris [24] = test: Inotropic activity determined by evaluating the maximum rate of rise in left ventricular pressure at a dose of 1000 ug/kg administered intravenously […]; type: functional, Canis lupus familiaris, Muscle tissue; how it was run: as §1
Canis familiaris [25] = test: Inotropic activity determined by evaluating the % change in Heart Rate (HR) at a dose of 1000 ug/kg administered intravenously […]; type: functional, Canis lupus familiaris; how it was run: as §1
Canis familiaris [26] = test: Inotropic activity determined by evaluating the % change in Cardiac out put (CO)at a dose of 1000 ug/kg administered intravenously […]; type: functional, Canis lupus familiaris; how it was run: as §1

CC(Nc1ccc(C2=NNC(=O)CC2)cc1)c1ccncc1 (stereo unspecified)
ED15 (Canis familiaris [1]): 33 µg

CN(C)c1ccc(CNc2ccc(C3=NNC(=O)CC3)cc2)cc1
ED15 (Canis familiaris [1]): >300 µg

Cl.O=C1CCC(c2ccc(Nc3ncccn3)cc2)=NN1
ED15 (Canis familiaris [1]): 165 µg

CN(c1ccc(C2=NNC(=O)CC2)cc1)c1ccccn1.Cl
Change of CO (Canis familiaris [2]): 18.7% | Change of CO (Canis familiaris [3]): 13.2% | dP/dt (Canis familiaris [4]): 32.5% | Change of SBP (Canis familiaris [5]): -10.5% | ED15 (Canis familiaris [1]): 5.6 µg | Change of SBP (Canis familiaris [6]): -6.3% | Change of DBP (Canis familiaris [7]): -9.6% | dP/dt (Canis familiaris [8]): 14.3% | Change of HR (Canis familiaris [9]): 4.5% | Change of CF (Canis familiaris [10]): 16.5% | Change of DBP (Canis familiaris [11]): -17.8% | ED30 (Canis familiaris [12]): > 0.1 mg/kg | Change of HR (Canis familiaris [13]): 9.5% | Change of CF (Canis familiaris [14]): 37.7%

O=C1CCC(c2ccc(NCc3ccnc4ccccc34)cc2)=NN1
ED15 (Canis familiaris [1]): >300 µg

CCc1cc(O)nnc1-c1ccc(Nc2ccncc2)cc1.Cl
Change of SBP (Canis familiaris [15]): 0.4% | Change of DBP (Canis familiaris [16]): -9.3% | dP/dt (Canis familiaris [17]): 1% | Change of CF (Canis familiaris [18]): 4.2% | Change of HR (Canis familiaris [19]): -0.1% | Change of DBP (Canis familiaris [20]): -0.9% | ED15 (Canis familiaris [1]): >300 µg | Change of CF (Canis familiaris [21]): 2.8% | Change of SBP (Canis familiaris [22]): -5% | Change of CO (Canis familiaris [23]): 3.9% | dP/dt (Canis familiaris [24]): -0.9% | ED30 (Canis familiaris [12]): > 1 mg/kg | Change of HR (Canis familiaris [25]): -2.9% | Change of CO (Canis familiaris [26]): 8.6%

CC1CC(c2ccc(Nc3ccncc3)cc2)=NNC1=O.Cl (stereo unspecified)
Change of CO (Canis familiaris [2]): 23.3% | Change of CO (Canis familiaris [3]): 10.3% | dP/dt (Canis familiaris [4]): 43.8% | Change of SBP (Canis familiaris [5]): -14.6% | ED15 (Canis familiaris [1]): 4.7 µg | Change of SBP (Canis familiaris [6]): -5.9% | Change of DBP (Canis familiaris [7]): -9.8% | dP/dt (Canis familiaris [8]): 24.2% | Change of HR (Canis familiaris [9]): 4.6% | Change of CF (Canis familiaris [10]): 22.5% | Change of DBP (Canis familiaris [11]): -26.1% | ED30 (Canis familiaris [12]): 0.072 mg/kg | Change of HR (Canis familiaris [13]): 17.3% | Change of CF (Canis familiaris [14]): 52.9%

O=C1CCC(c2ccc(NCc3ccncc3)cc2)=NN1
ED15 (Canis familiaris [1]): >300 µg

CN(c1ccncc1)c1ccc(C2=NNC(=O)CC2)cc1.Cl
Change of CO (Canis familiaris [2]): 5.9% | Change of SBP (Canis familiaris [15]): -5.8% | dP/dt (Canis familiaris [17]): 17.8% | Change of HR (Canis familiaris [19]): 2.7% | Change of DBP (Canis familiaris [20]): -10.3% | dP/dt (Canis familiaris [4]): 13.6% | Change of SBP (Canis familiaris [5]): -2.1% | ED15 (Canis familiaris [1]): 38 µg | Change of CF (Canis familiaris [21]): 20% | Change of CO (Canis familiaris [23]): 8.7% | Change of DBP (Canis familiaris [11]): -4% | ED30 (Canis familiaris [12]): > 0.3 mg/kg | Change of HR (Canis familiaris [13]): 1.4% | Change of CF (Canis familiaris [14]): 11%

Reference: ChEMBL document CHEMBL1123853, “A novel class of cardiotonics. Synthesis and pharmacological properties of [4-(substituted-amino)phenyl]pyridazinones and related derivatives” (1987)
